Activity calls are given as the source filed them. The rule behind the calls is not given here.
What was measured:
[1] = test system: HT-29; assay: Cytotoxicity against human HT-29 cells measured after 24 to 72 hrs by SRB assay; type: functional, cell-based
Procedure, shortened: (§1)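 Cells from ATCC: HT-29 in RPMI 1640 with 10% FBS and 1% P/S; OVCAR3 in RPMI 1640 with 20% FBS, 1% P/S and 10 µg/mL insulin. Both kept at 37°C in 5% CO₂ and passaged at most 20 times. Seeded at 2,500–5,000 cells/well, attached overnight, then treated 24, 48 or 72 h (DMSO final 0.25%). Fixed, SRB-stained protein read out; normalized to vehicle; IC₅₀ from dose-response curves.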

[2] = test system: OVCAR-3; assay: Cytotoxicity against human OVCAR3 cells measured after 24 to 72 hrs by SRB assay; type: functional, cell-based; procedure, shortened: as §1
[3] = test system: MDA-MB-231; assay: Cytotoxicity against human MDA-MB-231 cells after 72 hrs by CellTiter96 AQueous one solution cell proliferation assay; type: functional, cell-based; conditions: MDA-MB-231, 72 h
[4] = test system: MDA-MB-435; assay: Cytotoxicity against human MDA-MB-435 cells after 72 hrs by CellTiter96 AQueous one solution cell proliferation assay; type: functional, cell-based; conditions: MDA-MB-435, 72 h
[5] = Cytotoxicity against human K/VP.5 cells after 72 hrs by CellTiter96 AQueous one solution cell proliferation assay; type: functional, cell-based; conditions: K/VP.5, 72 h
Procedure, shortened: (§2)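 K562 and etoposide-resistant K/VP.5 cells (~1/5 topo IIα level) in suspension at 7.5 × 10⁴ cells/ml exposed to DMSO vehicle or serial compound concentrations (final DMSO 0.5%), triplicate wells; 72 hr at 37°C, then MTS reagent 1 hr at 37°C, absorbance 490 nm. IC₅₀ from four-parameter logistic fit; relative resistance = IC₅₀ K/VP.5 ÷ IC₅₀ K562; n = separate-day repeats.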

[6] = Resistance index, ratio of IC50 for human K/VP.5 cells to IC50 for human etoposide-sensitive K562 cells; type: functional; procedure, shortened: as §2
[7] = test system: K562; assay: Cytotoxicity against human etoposide-sensitive K562 cells after 72 hrs by CellTiter96 AQueous one solution cell proliferation assay; type: functional, cell-based; conditions: K562, 72 h; procedure, shortened: as §2
[8] = target: DNA topoisomerase 2-alpha (Homo sapiens) (UniProt P11388); assay: Inhibition of full-length recombinant human topoisomerase-2alpha expressed in yeast expression system assessed as reduction in enzyme-mediated supercoiled pBR322 DNA relaxation at 50 to 100 uM measured after 15 mins by ethidium bromide staining based agarose gel electrophoresis
Procedure, shortened: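 Topo IIα (125 ng) with 150 ng negatively supercoiled pBR322 and 1 mM ATP in 10 mM Tris-HCl pH 8.0, 50 mM KCl, 50 mM NaCl, 0.1 mM EDTA, 5 mM MgCl₂, 2.5% glycerol, drug in DMSO; started with enzyme, 15 min at 37°C, SDS/EDTA stop. Products resolved on 1% TBE agarose, ethidium bromide stained, imaged under UV.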

[9] = Selectivity ratio of IC50 for human OVCAR3 cells to IC50 for human HT-29 cells; type: functional
[10] = target: DNA topoisomerase 2-alpha (Homo sapiens) (UniProt P11388); conditions: 100 uM

Chain of DNA topoisomerase 2-alpha (Homo sapiens) (P11388 whole entry): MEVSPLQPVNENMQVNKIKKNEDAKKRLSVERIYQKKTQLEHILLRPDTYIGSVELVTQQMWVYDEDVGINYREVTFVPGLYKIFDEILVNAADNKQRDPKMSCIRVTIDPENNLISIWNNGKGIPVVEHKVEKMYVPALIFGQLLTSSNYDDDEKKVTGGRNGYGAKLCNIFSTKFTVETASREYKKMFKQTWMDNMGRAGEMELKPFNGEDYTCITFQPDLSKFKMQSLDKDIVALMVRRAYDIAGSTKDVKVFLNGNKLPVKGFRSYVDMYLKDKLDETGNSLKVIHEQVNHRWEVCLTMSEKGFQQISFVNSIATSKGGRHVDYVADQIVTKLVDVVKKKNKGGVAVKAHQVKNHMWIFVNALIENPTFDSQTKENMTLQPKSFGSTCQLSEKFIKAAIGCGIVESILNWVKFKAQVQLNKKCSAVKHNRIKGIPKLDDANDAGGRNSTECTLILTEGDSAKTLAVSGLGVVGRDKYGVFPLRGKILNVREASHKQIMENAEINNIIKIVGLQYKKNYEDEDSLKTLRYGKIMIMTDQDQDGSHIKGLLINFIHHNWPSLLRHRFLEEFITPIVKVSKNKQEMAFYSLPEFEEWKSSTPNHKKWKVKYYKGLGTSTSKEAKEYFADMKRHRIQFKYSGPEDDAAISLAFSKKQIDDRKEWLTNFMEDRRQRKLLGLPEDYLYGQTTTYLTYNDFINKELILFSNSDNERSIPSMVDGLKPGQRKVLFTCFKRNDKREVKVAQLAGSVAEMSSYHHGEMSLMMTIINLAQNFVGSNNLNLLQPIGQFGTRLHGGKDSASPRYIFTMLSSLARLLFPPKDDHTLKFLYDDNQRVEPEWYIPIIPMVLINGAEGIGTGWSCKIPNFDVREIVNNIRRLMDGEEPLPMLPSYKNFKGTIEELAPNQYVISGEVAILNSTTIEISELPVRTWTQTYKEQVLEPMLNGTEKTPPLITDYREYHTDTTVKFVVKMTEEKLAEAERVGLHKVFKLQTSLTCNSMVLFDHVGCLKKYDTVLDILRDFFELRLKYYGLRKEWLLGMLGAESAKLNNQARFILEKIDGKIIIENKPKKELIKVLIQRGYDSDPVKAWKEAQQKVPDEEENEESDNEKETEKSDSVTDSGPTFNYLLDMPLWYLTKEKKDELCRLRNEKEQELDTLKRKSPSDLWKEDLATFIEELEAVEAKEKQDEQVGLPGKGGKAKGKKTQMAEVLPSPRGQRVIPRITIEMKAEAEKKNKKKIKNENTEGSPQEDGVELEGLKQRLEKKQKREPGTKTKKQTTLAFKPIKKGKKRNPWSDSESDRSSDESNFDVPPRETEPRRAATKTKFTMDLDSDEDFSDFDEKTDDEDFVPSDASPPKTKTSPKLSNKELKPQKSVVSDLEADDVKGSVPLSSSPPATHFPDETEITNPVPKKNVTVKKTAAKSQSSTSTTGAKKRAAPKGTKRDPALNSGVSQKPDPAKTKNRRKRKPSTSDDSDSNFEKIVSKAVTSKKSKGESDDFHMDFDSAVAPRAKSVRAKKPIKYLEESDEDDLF

Row | inhibition [10] | SMILES | IC50 [1] [nM] | IC50 [2] [nM] | IC50 [3] [nM] | IC50 [4] [nM] | IC50 [5] [nM] | Ratio IC50 [6] | IC50 [7] [nM] | inhibition [8] | Ratio IC50 [9]
1 |  | CC(=O)O[C@H]1C(=O)[C@@]2(C)[C@H]([C@H](OC(=O)c3ccccc3)[C@]3(O)C[C@H](OC(=O)[C@H](O)[C@@H](NC(=O)c4ccccc4)c4ccccc4)C(C)=C1C3(C)C)[C@]1(OC(C)=O)CO[C@@H]1C[C@@H]2O [PACLITAXEL] | 11 | 11 |  |  |  |  |  |  | 
2 |  | COc1cc2c(O[C@@H]3OC[C@H](O)[C@H](O)[C@H]3O)c3c(c(-c4ccc5c(c4)OCO5)c2cc1OC)C(=O)OC3 [ACUTISSIMALIGNAN A] |  | 4800 |  |  |  |  |  |  | 
3 |  | COc1cc2c(O[C@H]3OC[C@@H](OC(C)=O)[C@@H](OC(C)=O)[C@@H]3OC(C)=O)c3c(c(-c4ccc5c(c4)OCO5)c2cc1OC)C(=O)OC3 | 46 | 370 | 2200 | 500 |  |  |  |  | 
4 |  | CCOC(=O)c1c(C(=O)OCC)c(-c2ccc3c(c2)OCO3)c2cc(OC)c(OC)cc2c1O[C@@H]1OC[C@H](OC(C)=O)[C@H](OC(C)=O)[C@H]1OC(C)=O | > 10000 | > 10000 |  |  |  |  |  |  | 
5 |  | COCc1c(C(=O)OC)c(-c2ccc3c(c2)OCO3)c2cc(OC)c(OC)cc2c1O[C@@H]1OC[C@@H](OC)[C@H](OC)[C@H]1OC | 1700 | 450 |  |  |  |  |  |  | 
6 |  | COc1cc2c(O)c3c(c(-c4ccc5c(c4)OCO5)c2cc1OC)C(=O)OC3 [DIPHYLLIN] |  |  |  |  | 2310 | 0.97 | 2380 |  | 
7 |  | COc1cc2c(O[C@@H]3OC[C@H](OC(C)=O)[C@H](OC(C)=O)[C@H]3OC(C)=O)c3c(c(-c4ccc5c(c4)OCO5)c2cc1OC)COC3 | 1400 | > 10000 |  |  |  |  |  |  | 
8 |  | COc1cc2c(O[C@@H]3O[C@H](COC(C)=O)[C@@H](O[C@@H]4O[C@H](COC(C)=O)[C@H](OC(C)=O)[C@H](OC(C)=O)[C@H]4OC(C)=O)[C@H](OC(C)=O)[C@H]3OC(C)=O)c3c(c(-c4ccc5c(c4)OCO5)c2cc1OC)C(=O)OC3 | 2000 | > 10000 | > 10000 | > 10000 |  |  |  |  | 
9 |  | COc1cc2c(O[C@@H]3OC[C@H](OC(C)=O)[C@H](OC(C)=O)[C@H]3OC(C)=O)c3c(c(-c4ccc5c(c4)OCO5)c2cc1OC)COC3=O | 470 | > 10000 |  |  |  |  |  |  | 
10 |  | COc1cc2c(O[C@@H]3OC[C@H](OC)[C@H](OC)[C@H]3OC)c3c(c(-c4ccc5c(c4)OCO5)c2cc1OC)C(=O)OC3 | 130 | 810 | 650 | 140 | 1280 | 1.02 | 1260 | inactive | 
11 |  | COc1cc2c(O[C@@H]3OC[C@@H](OC)[C@H](OC)[C@H]3OC)c3c(c(-c4ccc5c(c4)OCO5)c2cc1OC)C(=O)OC3 | 18 | 7600 |  |  | 430 | 0.91 | 470 | Active | >400
12 | Active | COc1cc([C@@H]2c3cc4c(cc3[C@@H](O[C@@H]3O[C@@H]5CO[C@@H](C)O[C@H]5[C@H](O)[C@H]3O)[C@H]3COC(=O)[C@H]23)OCO4)cc(OC)c1O [ETOPOSIDE] | 15000 | 2900 |  |  | 35400 | 28.98 | 1220 |  | 
13 |  | COc1cc2c(O[C@@H]3OC[C@@H](O)[C@H](O)[C@H]3O)c3c(c(-c4ccc5c(c4)OCO5)c2cc1OC)C(=O)OC3 | 1400 | 690 |  |  |  |  |  |  | 
14 |  | COc1cc2c(O[C@@H]3OC[C@@H](OC(C)=O)[C@H](OC(C)=O)[C@H]3OC(C)=O)c3c(c(-c4ccc5c(c4)OCO5)c2cc1OC)C(=O)OC3 | 160 | 570 | 5100 | 230 |  |  |  |  | 
15 |  | COc1cc2c(O[C@@H]3OC[C@H](OC(C)=O)[C@H](OC(C)=O)[C@H]3OC(C)=O)c3c(c(-c4ccc5c(c4)OCO5)c2cc1OC)C(=O)OC3 | 140 | 290 | 1000 | 140 | 920 | 1.08 | 850 | Active | 

Reference: ChEMBL document CHEMBL4219229, “Synthesis and antiproliferative activity of derivatives of the phyllanthusmin class of arylnaphthalene lignan lactones” (Bioorg Med Chem, 2018)
